Laboratory results reported in ChEMBL document CHEMBL1671773, “Benzoquinazoline derivatives as new agents affecting DNA processing” (Bioorg Med Chem, 2011).
Activity calls are given as the source filed them. The rule behind the calls is not given here.

Tests used:
[1] = tested on: HL-60; assay: Growth inhibition in human HL60 cells after 72 hrs by trypan blue assay; assay type: functional, cell-based; conditions: HL-60, 72 h
Method in brief: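 HL-60 cells were grown in RPMI 1640 with 15% heat-inactivated FCS and antibiotics at 37 °C under 5% CO2. 4 × 10⁴ cells per well were seeded, and after 24 h test agents were added to complete medium for 72 h. Viability was read by trypan blue. IC50 is the concentration giving 50% reduction in cell number versus control cultures.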

[2] = tested on: A-431; assay: Growth inhibition in human A431 cells after 72 hrs by trypan blue assay; assay type: functional, cell-based; conditions: A-431, 72 h
Method in brief: (§1)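 HeLa (F-12 medium) and A431 (D-MEM) cells were grown with 10% heat-inactivated FCS and antibiotics at 37 °C under 5% CO2. 4 × 10⁴ cells per well were seeded for 24 h, then medium was replaced with fresh medium containing test agents for 72 h. Viability was read by trypan blue. IC50 is the concentration halving cell number versus control.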

[3] = tested on: HeLa; assay: Growth inhibition in human HeLa cells after 72 hrs by trypan blue assay; assay type: functional, cell-based; method in brief: as §1
[4] = tested on: Nucleic Acid; assay: Binding affinity to Salmon testes DNA assessed as drug-DNA complex formation at drug/DNA ratio 0.08 by linear flow dichroism method; assay type: nucleic-acid assay; conditions: Salmonidae
[5] = tested on: Nucleic Acid; assay: Binding affinity to Salmon testes DNA assessed as drug-DNA complex formation at drug/DNA ratio 0.16 by linear flow dichroism method; assay type: nucleic-acid assay; conditions: Salmonidae
[6] = molecular target: DNA topoisomerase 2-alpha (Homo sapiens) (UniProt P11388); assay: Inhibition of human recombinant topoisomerase 2-mediated relaxation of supercoiled pBR322 DNA upt0 100 uM after 60 mins by agarose gel electrophoresis
Chain of DNA topoisomerase 2-alpha (Homo sapiens) (P11388 whole entry): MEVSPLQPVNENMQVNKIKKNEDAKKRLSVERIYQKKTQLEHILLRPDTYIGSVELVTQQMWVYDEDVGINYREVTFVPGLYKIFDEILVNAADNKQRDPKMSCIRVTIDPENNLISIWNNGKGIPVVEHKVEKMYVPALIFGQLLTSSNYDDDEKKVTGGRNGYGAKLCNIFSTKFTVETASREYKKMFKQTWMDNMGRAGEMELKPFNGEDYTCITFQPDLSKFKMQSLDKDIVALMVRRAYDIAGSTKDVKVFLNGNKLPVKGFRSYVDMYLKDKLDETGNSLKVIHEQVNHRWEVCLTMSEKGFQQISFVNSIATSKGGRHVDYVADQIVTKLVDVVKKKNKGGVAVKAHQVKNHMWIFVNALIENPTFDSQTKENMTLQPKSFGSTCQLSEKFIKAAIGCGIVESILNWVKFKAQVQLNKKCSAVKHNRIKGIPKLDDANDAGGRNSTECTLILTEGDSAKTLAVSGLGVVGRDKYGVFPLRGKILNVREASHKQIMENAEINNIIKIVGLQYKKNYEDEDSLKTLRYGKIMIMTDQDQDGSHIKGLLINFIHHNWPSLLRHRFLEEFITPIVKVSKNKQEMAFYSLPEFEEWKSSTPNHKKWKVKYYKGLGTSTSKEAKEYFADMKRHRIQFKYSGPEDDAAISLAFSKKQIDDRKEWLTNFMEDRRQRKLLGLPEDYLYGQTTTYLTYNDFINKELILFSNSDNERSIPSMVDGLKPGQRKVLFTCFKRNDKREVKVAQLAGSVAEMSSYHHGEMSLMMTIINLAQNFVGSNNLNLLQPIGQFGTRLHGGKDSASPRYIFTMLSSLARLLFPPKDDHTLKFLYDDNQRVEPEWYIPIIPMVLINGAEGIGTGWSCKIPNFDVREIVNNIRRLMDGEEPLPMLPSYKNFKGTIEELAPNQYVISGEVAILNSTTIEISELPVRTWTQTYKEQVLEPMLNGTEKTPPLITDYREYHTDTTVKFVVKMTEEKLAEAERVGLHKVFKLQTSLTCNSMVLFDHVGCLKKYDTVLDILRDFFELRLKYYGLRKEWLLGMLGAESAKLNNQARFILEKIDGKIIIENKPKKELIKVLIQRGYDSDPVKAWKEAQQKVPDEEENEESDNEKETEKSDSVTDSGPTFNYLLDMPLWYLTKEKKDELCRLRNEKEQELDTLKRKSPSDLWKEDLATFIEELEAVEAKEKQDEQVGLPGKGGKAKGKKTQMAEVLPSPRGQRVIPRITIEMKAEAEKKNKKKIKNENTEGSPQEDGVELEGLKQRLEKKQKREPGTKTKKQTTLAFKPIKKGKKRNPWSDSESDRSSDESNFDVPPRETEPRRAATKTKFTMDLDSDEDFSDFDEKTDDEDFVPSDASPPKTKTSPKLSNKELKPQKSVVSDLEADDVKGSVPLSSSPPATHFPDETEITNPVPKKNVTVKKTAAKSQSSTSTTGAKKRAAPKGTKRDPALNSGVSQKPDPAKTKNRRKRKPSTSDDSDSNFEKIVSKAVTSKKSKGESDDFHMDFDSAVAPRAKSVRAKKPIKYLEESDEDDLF
Method in brief: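 Supercoiled pBR322 (0.25 µg) was incubated with 1 U topoisomerase II plus compounds for 60 min at 37 °C in 20 µL. The reaction was stopped with SDS stop buffer and 50 µg/mL proteinase K for 30 min at 37 °C. Products were run on a 1% agarose gel at room temperature, then stained with 1 µg/mL ethidium bromide and imaged under UV.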

[7] = tested on: Nucleic Acid; assay: Stabilization of supercoiled pBR322 DNA-human recombinant topoisomerase 2 complex assessed as linear DNA formation at 8 uM after 60 mins; assay type: nucleic-acid assay; conditions: Escherichia coli
[8] = tested on: Nucleic Acid; assay: Induction of Escherichia coli supercoiled pBR322 DNA cleavage at 50 uM after 60mins by gel electrophoresis; assay type: nucleic-acid assay
[9] = tested on: Nucleic Acid; assay: Induction of Escherichia coli supercoiled pBR322 DNA cleavage after 60mins by gel electrophoresis; assay type: nucleic-acid assay
[10] = tested on: Nucleic Acid; assay: Stabilization of supercoiled pBR322 DNA-human recombinant topoisomerase 2 complex assessed as linear DNA formation at 10 to 100 uM after 60 mins; assay type: nucleic-acid assay; conditions: Escherichia coli
[11] = tested on: HeLa; assay: Induction of apoptosis in human HeLa cells assessed as induction of DNA fragmentation at 200 uM after 24 hrs using ethidium bromide staining by agarose gel electrophoresis; assay type: functional, cell-based
Method in brief: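 HeLa cells (5 × 10⁵) were preincubated 24 h at 37 °C, then medium was replaced with fresh medium containing test agent; controls received solvent alone. After 24 h, nuclear DNA was extracted and dissolved in TE buffer (10 mM Tris pH 8, 1 mM EDTA). Fragmentation was examined on a 1% agarose gel.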

SMILES | IC50 [1] [µM] | IC50 [2] [µM] | IC50 [3] [µM] | Activity [4] | Activity [5] | inhibition [6] | Activity [7] | inhibition [8] | inhibition [9] | Activity [10] | Activity [11]
COc1cc(NS(C)(=O)=O)ccc1Nc1cc2ncncc2c2ccccc12 | 30.7 | 77.7 | > 100 |  |  |  |  |  |  |  | 
Cc1c2ccncc2c(C)c2c1[nH]c1ccccc12 [ELLIPTECINE] | 0.64 | 0.47 | 0.31 |  |  |  |  |  |  |  | 
CN(C)CCNc1ncnc2c1ccc1ccccc12 | 61.6 | 50.5 | > 100 | Active | Active | inactive |  |  |  |  | 
COc1cc(NS(C)(=O)=O)ccc1Nc1c2ccccc2nc2ccccc12 [AMSACRINE] | 0.006 | 0.17 | 0.012 |  |  |  | Active |  |  |  | 
CN(C)CCNc1cc2cncnc2c2ccccc12 | 10.8 | 3.6 | 15.7 | Active |  |  |  | Dose-dependent effect | Active | Active | Active
CS(=O)(=O)Nc1ccc(Nc2cc3ncncc3c3ccccc23)cc1 | > 100 | > 100 | > 100 |  |  |  |  |  |  |  | 

Further lines, with some results ahead:

IC50 [1] [µM] | IC50 [2] [µM] | IC50 [3] [µM] | Activity [4] | Activity [5] | inhibition [6] | Activity [7] | inhibition [8] | inhibition [9] | Activity [10] | SMILES | Activity [11]
26.9 | > 100 | > 100 |  |  |  |  |  |  |  | COc1cc(NS(C)(=O)=O)ccc1Nc1cc2cncnc2c2ccccc12 | 
4.3 | 4.3 | 23.2 | Active |  |  |  | Dose-dependent effect | Active | Active | CN(C)CCNc1cc2ncncc2c2ccccc12 | Active
26.5 | 57.7 | > 100 |  |  |  |  |  |  |  | CS(=O)(=O)Nc1ccc(Nc2cc3cncnc3c3ccccc23)cc1 | 
